The term IC50 denotes the concentration that gives 50% inhibition. What is called EC50 is the concentration giving half of the maximal effect. Usually Emax stands for the greatest response seen or fitted, relative to the assay's reference.

Square brackets hold non-standard residues; d marks the D form. Peptide text beside a SMILES is read from it. Aib = CC(C)(N)C(=O)O

What all share (assay type): functional, cell-based
The target in experiment [1] is T1, Neuropeptide S receptor (Mus musculus, UniProt Q8BZP8).
T1 sequence (Q8BZP8 whole entry): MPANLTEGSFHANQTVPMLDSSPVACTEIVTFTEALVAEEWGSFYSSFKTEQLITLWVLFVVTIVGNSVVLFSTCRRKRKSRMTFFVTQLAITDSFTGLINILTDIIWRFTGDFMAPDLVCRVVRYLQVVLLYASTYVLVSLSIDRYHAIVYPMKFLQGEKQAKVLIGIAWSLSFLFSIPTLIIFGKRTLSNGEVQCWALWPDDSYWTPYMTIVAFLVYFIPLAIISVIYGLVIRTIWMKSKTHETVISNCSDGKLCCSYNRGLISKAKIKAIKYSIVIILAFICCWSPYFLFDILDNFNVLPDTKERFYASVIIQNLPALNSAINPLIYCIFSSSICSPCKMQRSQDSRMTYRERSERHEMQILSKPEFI
Nature of the experiment: Antagonist activity at mouse NPSR expressed in HEK293 cells assessed as inhibition of 100 nM hNPS-induced calcium mobilization. The gist of the method:
(§1)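 Mouse NPSR stably expressed in HEK293 cells, grown with hygromycin, then plated at 50 000 cells/well. Next day, cells were loaded for 30 min at 37 °C with 3 µM Fluo-4 AM, 2.5 mM probenecid and 0.01% pluronic acid. The assay buffer was HBSS with 20 mM HEPES, probenecid and 500 µM Brilliant Black. Fluorescence was read at about 22 °C. pIC50 came from a logistic fit of peak fluorescence (% of baseline). At least four experiments, each in duplicate.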

The target in experiment [2] is T1, Neuropeptide S receptor. Nature of the experiment: Agonist activity at mouse recombinant NPSR expressed in HEK293 cells assessed as calcium mobilization. The gist of the method: (§2)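 HEK293 cells stably expressing mouse NPSR, grown in DMEM/10% FBS/2 mM glutamine/hygromycin at 37 °C, 5% CO2. Seeded 50,000 cells/well on poly-D-lysine; next day loaded 30 min at 37 °C with 3 µM Fluo-4 AM, 2.5 mM probenecid, 0.01% pluronic acid. Read in HBSS/20 mM HEPES/probenecid/Brilliant Black at ≈22 °C on FlexStation; peak fluorescence change as % baseline; logistic fit; ≥4 experiments in duplicate.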

Experiment [3] addresses T1, Neuropeptide S receptor. Nature of the experiment: Antagonist activity at mouse NPSR expressed in HEK293 cells assessed as inhibition of 10 nM hNPS-induced calcium mobilization. Put shortly: as §1
Experiment [4] concerns the target T2, Neuropeptide S receptor (Mus musculus) (UniProt Q8BZP8).
T2 sequence (whole entry): T1 sequence (Q8BZP8 whole entry)
Nature of the experiment: Agonist activity at mouse recombinant NPSR expressed in HEK293 cells assessed as calcium mobilization relative to baseline. Put shortly: as §2
On the technique in general: A change in cytosolic calcium serves as a functional read-out for many receptors and channels.

On to `CSCC[C@H](NC(=O)CNC(=O)[C@@H](NC(=O)CNC(=O)[C@@H](NC(=O)C(C)(C)NC(=O)[C@H](CC(N)=O)NC(=O)[C@H](CCCNC(=N)N)NC(=O)[C@H](Cc1ccccc1)NC(=O)[C@@H](N)CO)C(C)C)[C@@H](C)O)C(=O)N[C@@H](CCCCN)C(=O)N[C@@H](CCCCN)C(=O)N[C@H](C(=O)N[C@@H](CO)C(=O)N[C@@H](Cc1ccccc1)C(=O)N[C@@H](CCC(N)=O)C(=O)N[C@@H](CCCNC(=N)N)C(=O)N[C@@H](C)C(=O)N[C@@H](CCCCN)C(=O)N[C@@H](CO)C(=O)O)[C@@H](C)O` (H-SFRN[Aib]VGTGMKKTSFQRAKS-OH), for which the IC50 is 1620 nM at Neuropeptide S receptor [1] and 537 nM at Neuropeptide S receptor [3]. For the same compound, the 50% effective concentration (EC50) at Neuropeptide S receptor [2] is 191 nM. Further, the Emax in experiment [4] was found to be 65%.
In the case of `CSCC[C@H](NC(=O)CNC(=O)[C@@H](NC(=O)CNC(=O)[C@@H](NC(=O)[C@@H](C)NC(=O)[C@H](CC(N)=O)NC(=O)[C@H](CCCNC(=N)N)NC(=O)[C@H](Cc1ccccc1)NC(=O)[C@@H](N)CO)C(C)C)[C@@H](C)O)C(=O)N[C@@H](CCCCN)C(=O)N[C@@H](CCCCN)C(=O)N[C@H](C(=O)N[C@@H](CO)C(=O)N[C@@H](Cc1ccccc1)C(=O)N[C@@H](CCC(N)=O)C(=O)N[C@@H](CCCNC(=N)N)C(=O)N[C@@H](C)C(=O)N[C@@H](CCCCN)C(=O)N[C@@H](CO)C(=O)O)[C@@H](C)O` (H-SFRN[dA]VGTGMKKTSFQRAKS-OH), the 50% effective concentration (EC50) at Neuropeptide S receptor [2] is 28.2 nM. Also, in experiment [4], the maximal effect (Emax) was 90%.
As for `CSCC[C@H](NC(=O)CNC(=O)[C@@H](NC(=O)CNC(=O)[C@@H](NC(=O)CNC(=O)[C@H](CC(N)=O)NC(=O)[C@H](CCCNC(=N)N)NC(=O)[C@H](Cc1ccccc1)NC(=O)C(C)(C)N)C(C)C)[C@@H](C)O)C(=O)N[C@@H](CCCCN)C(=O)N[C@@H](CCCCN)C(=O)N[C@H](C(=O)N[C@@H](CO)C(=O)N[C@@H](Cc1ccccc1)C(=O)N[C@@H](CCC(N)=O)C(=O)N[C@@H](CCCNC(=N)N)C(=O)N[C@@H](C)C(=O)N[C@@H](CCCCN)C(=O)N[C@@H](CO)C(=O)O)[C@@H](C)O` (H-[Aib]FRNGVGTGMKKTSFQRAKS-OH), the EC50 on Neuropeptide S receptor [2] is 6.76 nM. Further, in experiment [4], the Emax came out at 184%.
For `CSCC[C@H](NC(=O)CNC(=O)[C@@H](NC(=O)CNC(=O)[C@@H](NC(=O)CNC(=O)[C@H](CC(N)=O)NC(=O)[C@H](CCCNC(=N)N)NC(=O)[C@H](Cc1ccccc1)NC(=O)[C@@H](N)CO)C(C)C)[C@@H](C)O)C(=O)N[C@@H](CCCCN)C(=O)N[C@@H](CCCCN)C(=O)N[C@H](C(=O)N[C@@H](CO)C(=O)N[C@@H](Cc1ccccc1)C(=O)N[C@@H](CCC(N)=O)C(=O)N[C@@H](CCCNC(=N)N)C(=O)N[C@@H](C)C(=O)N[C@@H](CCCCN)C(=O)N[C@@H](CO)C(=O)O)[C@@H](C)O` [NEUROPEPTIDE S] (H-SFRNGVGTGMKKTSFQRAKS-OH), on Neuropeptide S receptor [2], the EC50 was 9.12 nM. Besides, the Emax in experiment [4] was 175%.

These data come from ChEMBL document CHEMBL1148770, “Conformation-activity relationship of neuropeptide S and some structural mutants: helicity affects their interaction with the receptor” (J Med Chem, 2007).
